# Screening data (PubChem)
# MPTP block: inhibitors of mitochondrial permeability transition pore; isolated mouse mitochondria, Ca2+ swelling absorbance, 30 min; inhibition, % at 10 µM; 1.4% of 360,000 active; AID 602449;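 active = inhibition of 50% or more, scaled per plate between neutral and stimulator controls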;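 note: 0% = DMSO wells given calcium and 100% = 1 mM EGTA wells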
# UPR CHOP act: apoptotic UPR (CHOP) activation; 0.34% of 330,000 active; activation, % at 10 µM; AID 449763; CHO-CHOP luciferase reporter, luminescence; percent of tunicamycin response over DMSO baseline;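 active = at 10 µM dose, activation of 40% or more, normalized to positive control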;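 note: 100% = tunicamycin at 10 µg/mL and 0% = DMSO alone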
#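 Assay system: CHO cells with stable CHOP pathway luciferase reporter; Buffer or medium: F12 plus 10% serum; Times: 16-18 h cell attachment, then 6 h compound exposure, 37 °C; Signal: luciferase luminescence; Read-out basis: percent activation relative to tunicamycin control; Control set: tunicamycin high control, DMSO low control.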
# aDG glyco act: alpha-DG glycosylation activation; 0.22% of 360,000 active; activation, % at 10 µM; Pro5-aDG cells, alpha-DG glycosylation AlphaScreen (IIH6); 0% Pro5, 100% B10-LARGE cell signal;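 active = activation of at least 8% versus controls, or a plate z-score of at least 8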;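 note: Pro5 are CHO cells carrying HIG-tagged alpha-DG that lacks glycosylation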
# XBP1 UPR activ: activators of adaptive arm of unfolded protein response (XBP1); CHO-XBP1 luciferase reporter, IRE1-XBP1 UPR activation, luminescence; percent of tunicamycin response, DMSO as zero; activation, % at 20 µM; 0.33% of 330,000 active; AID 463104;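 active = versus positive control, 20 µM dose yields 30% or more activation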;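 note: 100% = tunicamycin at 10 µg/mL and 0% = DMSO only wells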
#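 Material: IRE1-XBP1 luciferase reporter CHO line / Quantity: one thousand reporter cells per well / Buffer or medium: F12 with 10% serum / Compound: 20 µM single concentration, DMSO 1% / Times: 6 h treatment, 37 °C / Detection: Steady-Glo luciferase glow luminescence, 10 min after reagent addition / Benchmarks: tunicamycin high, DMSO low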
# GRIN3A LBD mod: modulates the human NR3A ligand-binding domain; Tm shift relative to glycine control, % at 25 µM; NR3A LBD differential scanning fluorimetry, Tm shift; 0% = protein alone, 100% = glycine-bound protein; 2.5% of 340,000 active;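 active = melting temperature shift of at least 10% of the positive control shift, at one fixed dose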
# CHOP inh: blocks CHOP induction under ER stress. CHO-K1 CHOP-promoter luciferase, tunicamycin-induced, 15-18 h. inhibition, % at 10 µM. 3.8% of 220,000 active. AID 2732;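 active = compounds that reduced the stress-induced luciferase reporter signal by more than about 70% of percent inhibition, limit read from the data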;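 note: 0% = tunicamycin plus vehicle and 100% = wells without tunicamycin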
# CHOP inh conf: confirmation of CHOP induction inhibitors; inhibition, % at 10 µM; shares compounds with CHOP inh; CHO-CHOP promoter luciferase reporter, tunicamycin-induced, luminescence; 45% of 2,100 active;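 active = mean of three repeat readings of reporter signal inhibition above a set limit, cut at about 70% in these data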;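 note: 0% = tunicamycin plus vehicle and 100% = wells lacking tunicamycin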
# An asterisk follows results filed as active; . = no result shown. Rows were chosen to be rich in hits. Some 5.6% of all compounds tested hit in one or more screens of this group.
SMILES,MPTP block,UPR CHOP act,aDG glyco act,XBP1 UPR activ,GRIN3A LBD mod,CHOP inh,CHOP inh conf
CCOC(=O)c1cnc(-n2nc(C)cc2C)nc1NCCc1ccccc1,9,37,3,16,-1,101*,-8
Cc1ccc(CNC(=O)c2ccc3c(=O)c(O)c(-c4ccc(C)cc4)[nH]c3c2)cc1,9,3,3,10,-4,103*,60
CN(CC(=O)NC(=O)NC1CCCCC1)CC(=O)Nc1ccc(OC(F)(F)F)cc1,-1,-1,0,-2,-4,.,.
COc1ccc(/C=C(/C(=O)c2cccs2)N2C=CC=CC2=C(C#N)C#N)cc1,-2,.,-1,.,1,105*,109*
COc1cc(NC(=O)c2ccc(C)c([N+](=O)[O-])c2)ccc1NC(=O)c1ccco1,.,2,.,0,.,-15,.
CC(C)C(=O)N1CCC(CN=Cc2c(O)n(C3CCCCC3)c(=O)n(C3CCCCC3)c2=O)CC1,3,.,0,.,0,104*,118*
CCCCCC1CC(CC(=O)Nc2ccc([N+](=O)[O-])cc2)C(=O)O1 (stereo not given),48,0,0,-4,-1,101*,104*
Cc1ccc(-c2[nH]ncc2/C=N/n2c(COc3ccccc3C)nc3ccccc3c2=O)cc1,5,23,-1,20,-9,100*,4
Oc1ccc(Oc2ccc3c(C(F)(F)F)cc(C(F)(F)F)nc3n2)cc1,1,2,2,-1,-8,98*,101*
COc1ccc(NC(=O)/C(Cl)=C(/Cl)S(=O)Cc2ccccc2Cl)cn1 (stereo not given),.,-11,.,-7,1,110*,120*
O=C(OCCN1C(=O)c2cccc3c(N4CCOCC4)ccc(c23)C1=O)c1ccccc1Cl,2,.,2,.,-8,55,.
CCOC(=O)c1ccc(N=c2ssnc2Cl)cc1,-6,1,0,0,8,98*,56
CCc1nnc(NC(=O)c2sc3nc4c(cc3c2N)CCCCCC4)s1,4,6,0,1,-6,105*,2
O=C(CCCN1C(=O)/C(=C\c2ccccc2)SC1=S)Nc1ccc(O)cc1,0,1,0,-1,6,98*,18
CC(/C=N/n1c(COc2ccccc2)n[nH]c1=S)=C\c1ccccc1,14,1,0,-1,-6,111*,-8
C/C(=C\c1ccco1)C1C(C#N)=C(N)Oc2n[nH]c(-c3ccccc3)c21 (stereo not given),6,-1,0,2,-20,24,.
O=C(NCc1ccco1)/C(=C/c1cccc(C(F)(F)F)c1)c1nc2ccccc2[nH]1,-1,3,0,-1,-5,96*,34
CCN(CC(=O)Nc1ccc(N2CCOCC2)cc1)C(=O)c1ccc(C(F)(F)F)cc1,1,0,0,-3,-4,12,.
Cc1ccc(-c2nn(-c3ccccc3)cc2/C=N/NC(=O)c2ccc(Br)o2)cc1,49,0,1,-6,-5,104*,121*
CCCC[C@H]1COCCS(=O)(=O)N1Cc1ccccc1F,0,-2,0,3,-2,.,.
Cc1ccc(NC(=O)CCNC(=O)c2ccc(Br)cc2)nc1,0,4,0,-2,0,.,.
O=C(COC(=O)/C=C/C(=O)OCC(=O)NC12CC3CC(CC(C3)C1)C2)NC12CC3CC(CC(C3)C1)C2,2,32,0,3,-2,105*,-12
Cc1cc(C=C2C(=O)c3ccccc3C2=O)c(C)n1-c1ccc(C(=O)O)cc1,0,-1,0,1,2,-3,.
CCSc1nnc(NC(=O)/C=C/c2ccc3c(c2)OCO3)s1,.,-4,.,-2,.,-24,.
CC(=O)Nc1cccc(-c2csc(Nc3ccccn3)n2)c1,0,2,0,-1,8,-7,.
Cc1ccccc1CN1CC2=C(CCN(Cc3ccccc3)C2=O)N2CCN=C12,0,.,2,.,.,.,.
COc1ccc(-c2nc(NC(=O)Cn3ccc(C(F)(F)F)n3)sc2C)cc1,-3,-2,1,-9,2,103*,74*
